HKDC1 inhibitor: HKDC1 hexokinase inhibitors, primary screen, biochemical, fluorescence, uHTS; Q2TB90; recombinant HKDC1, G6PDH/diaphorase resazurin coupled fluorescence; inhibition, % at 20 µM; hit rate 0.16% among 340,000; AID 493160, 2011;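 active = inhibition above about 35% when tested at 20 µM, limit read from the data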;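 also: plate controls were DMSO wells with enzyme for no effect and DMSO wells lacking enzyme for full effect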
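Test system: HK5 enzyme. Quantity: 5 µg/mL HK5 final. Reagent: glucose and ATP substrates. Schedule: 90 min reaction incubation at room temperature, dark. Technique: resazurin-to-resorufin fluorescence via G6PDH and diaphorase coupling, 525/613 nm. Control set: DMSO wells with and without enzyme mix.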
PfGluPho inh: PfG6PD enzyme inhibitors, primary screen, biochemical, fluorescence intensity, uHTS; glucose-6-phosphate dehydrogenase-6-phosphogluconolactonase (Plasmodium falciparum 3D7); PfGluPho enzyme, NADPH resazurin-diaphorase fluorescence; inhibition, % at 20 µM; hit rate 0.78% among 350,000; AID 504690, 2011;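 active = inhibition reaching at least a set limit at 20 µM in the primary screen, cut at about 59% in these data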;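 also: 0% = DMSO wells with substrate and 100% = DMSO wells lacking glucose-6-phosphate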
Tb hexokinase: Trypanosoma brucei hexokinase 1 inhibitors, primary screen, biochemical, G6PDH-coupled NADH absorbance, MLSCN library. recombinant TbHK1, G6PDH-coupled NADH A340. inhibition, % at 10 µM. hit rate 0.11% among 220,000;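 active = inhibition of 50% or more in the single-dose primary screen; inactive = inhibition below 50%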
PHOSPHO1 inh: PubChem AID 1565; inhibition, % at 13.3 µM; hit rate 1.1% among 290,000; recombinant PHOSPHO1, absorbance phosphatase assay; in the data active = inhibition above about 60%
Target sequence (Q8TCT1 whole entry, looked up): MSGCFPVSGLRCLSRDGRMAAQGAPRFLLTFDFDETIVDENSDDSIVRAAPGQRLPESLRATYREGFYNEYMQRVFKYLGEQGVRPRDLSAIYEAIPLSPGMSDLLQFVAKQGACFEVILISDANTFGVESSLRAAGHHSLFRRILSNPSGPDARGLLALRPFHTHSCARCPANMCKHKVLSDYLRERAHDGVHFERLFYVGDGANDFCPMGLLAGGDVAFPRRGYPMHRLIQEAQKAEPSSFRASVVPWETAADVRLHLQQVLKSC
PGE2 EP2 inh: human EP2 receptor antagonists, primary screen, TR-FRET cAMP, C6 glioma cells. Prostaglandin E2 receptor EP2 subtype (Homo sapiens), P43116. C6 glioma cells expressing human EP2; cells stimulated with saturating PGE2. inhibition, % at 25 µM. hit rate 0.52% among 260,000. AID 1422, 2008;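 active = percent inhibition above 40 after rounding to a whole number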;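 also: rat C6 glioma host cells with rolipram phosphodiesterase inhibitor present; the protocol text gives 20 µM as final concentration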
Target sequence (P43116 whole entry, looked up): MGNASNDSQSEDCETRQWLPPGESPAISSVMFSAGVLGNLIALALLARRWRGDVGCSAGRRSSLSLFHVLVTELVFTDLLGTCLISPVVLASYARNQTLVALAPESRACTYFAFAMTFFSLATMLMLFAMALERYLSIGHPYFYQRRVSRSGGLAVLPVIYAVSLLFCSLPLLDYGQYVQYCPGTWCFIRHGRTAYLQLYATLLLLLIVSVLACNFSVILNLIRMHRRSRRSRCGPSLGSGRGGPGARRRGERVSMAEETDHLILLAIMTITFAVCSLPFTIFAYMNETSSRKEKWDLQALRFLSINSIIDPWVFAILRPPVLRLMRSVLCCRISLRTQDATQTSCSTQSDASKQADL
EP2 mod: EP2 receptor modulators, cAMP readout, primary screen, cell-based, HTRF cAMP, PGE2 stimulation. EP2-expressing cells, cAMP HTRF FRET, PGE2 co-stimulation. induction, % at 25 µM. hit rate 0.83% among 260,000. AID 940, 2007;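 active = compounds whose cAMP rise, as percent of the full-agonist control response, exceeds 60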;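 also: rat C6 glioma line stably carrying human EP2 under a CMV promoter; the protocol text gives 20 µM as final concentration; 100% = response of wells given 1 µM PGE2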
Active calls of the source: *; x = no result shown. Hits are enriched below; roughly 2.5% of the tested compounds scored in any of these assays.

SMILES	HKDC1 inhibitor	PfGluPho inh	Tb hexokinase	PHOSPHO1 inh	PGE2 EP2 inh	EP2 mod
COc1ccccc1NC(=O)c1ccc2c(c1)N(Cc1cc(C)ccc1C)C(=O)C(C)(C)O2	x	x	x	x	14.9	64.2*
Cc1ccc(C(=N)c2ccccc2Cc2cccc3ccccc23)c2ccccc12	x	x	x	x	40.4*	39.0
S=C(Nc1ccc2nc(-c3ccccn3)c(-c3ccccn3)nc2c1)N1CCCCCC1	14.9	1.9	-10.9	-97.1	9.0	-19.5
CC(=O)N1CC(C)Oc2ccc(S(=O)(=O)NC(CC(=O)O)c3ccccc3C)cc21 (stereo not drawn)	-4.7	-14.1	x	64.9*	x	x
CC(C)(C)c1c2c(c(C(C)(C)C)c3c1OCN(Cc1ccccc1)C3)OCN(Cc1ccccc1)C2	x	x	x	x	80.5*	-32.0
Cc1cc(Nc2ccc([N+](=O)[O-])cc2)nc2ccccc12	-7.9	9.3	2.9	32.3	1.7	-10.4
CC1(C)Oc2ccc3ccc(=O)oc3c2/C(=C/N)C1=O	-5.4	8.7	-35.3	72.9*	7.4	3.9
CCOC(=O)Cn1nnnc1CN(Cc1ccc(F)cc1)Cc1cc2cccc(C)c2[nH]c1=O	x	x	x	x	10.4	-7.6
COc1ccc(OCC(=O)Nc2ncc(Cc3cccc(Cl)c3)s2)cc1	x	x	x	x	6.1	-15.5
COc1ccc(C2(C(=O)NC(c3ccc(F)c(F)c3)c3nccn3C)CC2)cc1 (stereo not drawn)	x	x	x	x	9.3	-31.2
CCOC(=O)C1=C(C)N(c2ccc(OC)cc2)C(=O)/C1=C\c1ccc(O)c(OCC)c1	17.8	37.6	-1.9	-104.1	41.4*	31.5
NC(=O)c1sc2nc3c(c(-c4ccco4)c2c1N)CCCC3	-0.5	11.1	-9.0	19.9	6.0	21.6
COc1cccc(CC(=O)N2CCC(c3ccnc4nc(C(F)(F)F)nn34)CC2)c1	x	x	x	x	x	-12.8
O=C(NCCCO)/C(=C/c1ccc2c(c1)OCO2)NC(=O)c1ccccc1Br	x	x	x	x	7.6	-6.5
COc1ccc(C(=O)NNC(=S)NC(=O)/C=C/c2cccs2)cc1	-17.5	-37.3	-4.0	89.7*	3.4	-29.2
O=C(/C=C/c1ccc(Br)o1)OCc1nc2ccsc2c(=O)[nH]1	58.3*	48.1	x	x	x	x
O=C(c1cccc2cccnc12)N1CCCC(c2ncncc2-c2ccncc2)C1 (stereo not drawn)	x	x	x	x	x	-14.3
CCCNC(=O)C(=O)Nc1nccs1	x	x	x	x	4.4	14.3
Clc1ccc(OCc2nnc(SCc3nc4ccccc4[nH]3)n2Cc2ccco2)cc1	5.1	-3.3	0.8	73.6*	3.7	20.6
COc1ccc(NC(=O)CSc2nc(N)c(C(=O)Nc3ccc(N(C)C)cc3)s2)cc1	-5.4	-0.8	-11.7	66.2*	5.5	-19.9
O=C(Cn1c(SCc2ccccc2)nc2ccccc21)N1CCOCC1	1.2	3.0	-1.2	62.3*	6.7	7.0
COc1ccc(S(=O)(=O)N2CCC(C(=O)Nc3cc(Cl)ccc3OC)CC2)cc1	x	x	x	x	8.3	-85.2
O=C(Cn1nnc(-c2cccs2)n1)NCc1ccco1	-13.1	-7.3	-5.1	64.2*	7.2	-40.4
CCOC(=O)CCc1c(C)n[nH]c1C	-9.8	-4.0	-4.2	16.2	2.8	14.7
C[C@H](Oc1ccc(Oc2cnc3ccc(Cl)cc3n2)cc1)C(=O)O	x	x	x	x	46.3*	9.2
SMILES	HKDC1 inhibitor	PfGluPho inh	Tb hexokinase	PHOSPHO1 inh	PGE2 EP2 inh	EP2 mod
O=C(CNc1ccc2c(c1)OCO2)N/N=C\c1cn(Cc2ccc(F)cc2)c2ccccc12	x	x	2.0	16.3	21.0	-3.0
O=C(COC(=O)CCc1nc2ccccc2c(=O)[nH]1)Nc1ccc(Cl)cn1	-5.1	-1.6	-1.8	74.5*	5.5	14.6
CCOc1cc(C)nc(NCc2ccccc2)n1	1.0	-9.7	-2.5	2.7	3.1	63.3*
Cc1nc2sc(C(=O)c3ccc4c(c3)OCO4)c(N)c2c(C)c1C	x	x	x	x	13.3	-19.1
CCc1ccc2[nH]c(=O)c(CN(CC3CCCO3)C(=S)NCc3ccccc3)cc2c1 (stereo not drawn)	x	x	x	x	12.3	65.9*
CC(C)Cn1cnc2c(SCc3ccccc3F)nc(N)nc21	-1.6	17.8	x	x	x	x
C=CCn1c(-c2csc3c2CCC(C)C3)n[nH]c1=S (stereo not drawn)	-7.0	35.8	7.5	20.5	3.2	13.2
CN(C)CCCN1c2ccc3ccccc3c2Sc2cccc(Cl)c21	8.1	26.1	x	x	49.0*	-19.7
S=c1[nH]nc(-c2cc3c(s2)-c2ccccc2CC3)o1	4.1	4.9	-11.5	-17.9	15.4	-4.9
FC(F)(F)c1cc(-c2ccccc2)nc(N2CCCCC2)n1	-7.3	10.3	6.8	11.4	3.7	25.4
CCN1CCCC1CNC(=O)C(=O)Nc1ccccc1F (stereo not drawn)	x	x	x	x	13.0	-36.4
Cc1ccn2c(/C=N/OCc3ccc(F)cc3)c(-c3ccc(Cl)cc3)nc2c1	2.0	1.4	-8.9	-0.9	6.1	22.8
O=C(c1c[nH]c2ccc(F)cc2c1=O)N1CCN(C2CCCCC2)CC1	x	x	x	x	10.1	-19.2
Cc1ccc(Sc2c([N+](=O)[O-])ncn2C)cc1	1.7	-1.0	-2.4	-12.4	6.3	24.1
CCC(=O)N1CCN(c2ccc(NC(=O)c3ccccc3)cc2)CC1	-1.4	-0.1	-6.1	62.9*	12.4	-25.6
O=C1/C(=C/c2ccncc2)Cc2ccccc21	5.7	-1.4	x	x	x	x
CN(C)c1ccc(-c2nnn(CC(=O)NC3CCCCC3)n2)cc1	x	x	x	x	8.9	-18.3
CCCCCOc1ccc(/C=c2\sc3nc(=O)c(-c4ccccc4)nn3c2=O)cc1OC	-6.8	-23.9	10.1	-0.8	7.2	15.5
Cc1cc(C)c2c(NCc3cccc(F)c3)n[nH]c2n1	x	x	x	x	2.4	-69.0
CCOc1ccc(-c2nnc(SCC(=O)Nc3ccc4c(c3)c3ccccc3n4CC)n2N)cc1	5.1	-11.2	13.0	79.2*	3.0	-31.8
O=C(c1ncoc1-c1ccc(F)cc1)N1CCSCC1	x	x	x	x	3.4	-31.9
CCOC(=O)N1CCc2c(sc3c2C(=O)NC(c2ccccc2)N3)C1 (stereo not drawn)	9.0	22.2	-6.7	66.1*	x	5.7
O=C(O)c1ccc(NC(=S)NC(=O)c2ccc(-c3ccc(Br)cc3)o2)cc1	5.1	-31.7	x	2.5	x	x
CCc1nn(Cc2ccccn2)c(=O)c2cc3sc(C)cc3n12	x	x	x	x	x	-25.1
CSc1nc(C)cc(Nc2ccc(O)c(CN3CCOCC3)c2)n1	x	x	x	x	44.1*	5.9
CCCCn1c(-c2csc3ccccc23)n[nH]c1=S	3.5	22.7	-4.6	95.0*	x	36.2

Screening results deposited in PubChem by several laboratories.
